Molecules are shown by their SMILES. In brackets after ≈: the same amount, converted by molar mass.

Series [1] deals with Mycobacterium tuberculosis. The series is described as follows: Antimycobacterial activity against Mycobacterium tuberculosis H37Rv ATCC 27294 assessed as growth inhibition after 28 days by agar dilution method. In kind it is functional. The note with it: H37Rv ATCC 27294, 672 h. An outline of the steps: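 Agar dilution in Middlebrook 7H11 with OADC; two-fold dilutions, final 50 to 0.78 µg/mL. Inoculum from fresh 7H11 slants, 1 mg/mL wet weight in 0.05% Tween 80 saline, diluted 10⁻² (~10⁷ cfu/mL); 5 µL spotted per tube. Incubated 37 °C, read at 28 days; MIC = lowest concentration giving complete growth inhibition. Isoniazid, ethambutol, GSK358607A references.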

Series [2] in a line: Cytotoxicity against mouse RAW264.7 cells assessed as inhibition of cell viability at 50 uM after 72 hrs by MTT assay. The settings on record: read-out: INH. Type of series: cell-based.
Series [3] deals with T1, Pantothenate synthetase (Mycobacterium tuberculosis, UniProt P9WIL5).
T1 sequence (P9WIL5 whole entry): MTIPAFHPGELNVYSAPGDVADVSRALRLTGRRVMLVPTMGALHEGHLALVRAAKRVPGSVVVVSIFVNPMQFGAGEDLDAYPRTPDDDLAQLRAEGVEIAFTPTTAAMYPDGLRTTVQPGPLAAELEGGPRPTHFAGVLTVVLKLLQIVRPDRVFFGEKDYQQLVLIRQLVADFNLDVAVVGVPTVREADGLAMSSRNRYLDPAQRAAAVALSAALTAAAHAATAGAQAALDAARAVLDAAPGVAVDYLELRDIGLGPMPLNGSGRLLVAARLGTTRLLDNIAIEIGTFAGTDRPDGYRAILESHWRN
The series is described as follows: Inhibition of Mycobacterium tuberculosis pantothenate synthetase expressed in Escherichia coli BL21 (DE3) by spectrophotometry. In outline:
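Reaction started by adding PS diluted in buffer; absorbance at 340 nm read every 12 s for 120 s. Percent inhibition = 100 × [1 − (compound rate − background rate)/(full reaction rate − background rate)].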

The target in series [4] is T2, Pantothenate synthetase (Mycobacterium tuberculosis) (UniProt P9WIL5).
T2 sequence (whole entry): T1 sequence (P9WIL5 whole entry)
The series is described as follows: Binding affinity to Mycobacterium tuberculosis pantothenate synthetase assessed as melting temperature by differential scanning fluorimetry. An outline of the steps: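 Protein–ligand complexes with SYPRO Orange dye heated 25 to 95 °C in 0.1 °C steps; fluorescence tracked to obtain Tm, with shift relative to native protein taken as stabilisation from binding.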

In the case of `Cc1nc2ccccn2c1C(=O)N/N=C/c1ccc(C(F)(F)F)cc1`, in series [1], the MIC came out at 9.01 µM (≈ 3.12 µg/mL). Moreover, the cytotoxicity at 72 h, 50 µM in series [2] is 24.6%. Besides, inhibition in series [3] was half-maximal at 8.18 µM (IC50).

In the case of `Cc1nc2ccccn2c1C(=O)Nc1ccc(Cl)cc1`, in series [1], the MIC was found to be 87.4 µM (≈ 25 µg/mL). This molecule also showed an IC50 in series [3] of 2.6 µM.

In the case of `Cc1nc2ccccn2c1C(=O)NNC(=O)C1CCCCC1`, the minimal inhibitory concentration (MIC) in series [1] was found to be 10.4 µM (≈ 3.12 µg/mL). Moreover, the cytotoxicity at 72 h, 50 µM in series [2] worked out at 31.7%. The molecule further had an IC50 in series [3] of 7.7 µM.

In the case of `COc1ccc(/C=N/NC(=O)c2c(C)nc3ccccn23)cc1`, the MIC in series [1] is 80.9 µM (≈ 24.9 µg/mL). This molecule came in with a half-inhibitory concentration (IC50) in series [3] of 6.37 µM.

As to `Cc1nc2ccccn2c1C(=O)N/N=C/c1ccc([N+](=O)[O-])cc1`, the minimum inhibitory concentration (MIC) in series [1] amounted to 38.6 µM (≈ 12.5 µg/mL). In series [3], this molecule yielded an IC50 of over 25 µM.

Turning to `Cc1nc2ccccn2c1C(=O)Nc1ccccc1`, in series [1], the MIC worked out at 188 µM (≈ 47.2 µg/mL). Moreover, half-maximal inhibition in series [3] (IC50) was put at 12.8 µM.

In the case of `Cc1nc2ccccn2c1C(=O)Nc1ccc(Br)cc1`, in series [1], the MIC was determined as 37.9 µM (≈ 12.5 µg/mL). Further, half-maximal inhibition in series [3] (IC50) required 6.95 µM.

In the case of `Cc1nc2ccccn2c1C(=O)Nc1ccccn1`, in series [1], the MIC came out at 98.8 µM (≈ 24.9 µg/mL). Also, the IC50 in series [3] is over 25 µM.

On to `Cc1ccc(C(=O)NNC(=O)c2c(C)nc3ccccn23)cc1`, for which the MIC in series [1] turned out to be 80.9 µM (≈ 24.9 µg/mL). Also, the half-maximal inhibitory concentration (IC50) in series [3] was 3.35 µM.

Regarding `Cc1nc2ccccn2c1C(=O)N/N=C/c1ccc(OCc2ccccc2)cc1`, in series [1], the minimal inhibitory concentration (MIC) amounted to 32.5 µM (≈ 12.5 µg/mL). For the same molecule, it took 5.37 µM to reach half-maximal inhibition in series [3] (IC50).

As for `Cc1nc2ccccn2c1C(=O)NCCc1ccccc1`, the minimal inhibitory concentration (MIC) in series [1] came to 89.3 µM (≈ 24.9 µg/mL). In series [3], this molecule registered an IC50 of 5.77 µM.

As for `Cc1nc2ccccn2c1C(=O)N/N=C/c1ccccc1`, in series [1], the minimum inhibitory concentration (MIC) is 179 µM (≈ 49.9 µg/mL). The half-maximal inhibitory concentration (IC50) in series [3] was 4.86 µM.

Turning to `Cc1nc2ccccn2c1C(=O)N/N=C/c1ccc(O)cc1`, in series [1], the MIC worked out at 21.2 µM (≈ 6.24 µg/mL). Further, the cytotoxicity at 72 h, 50 µM in series [2] came to 19.4%. In series [3], this molecule yielded a half-inhibitory concentration (IC50) of 7.49 µM.

Regarding `Cc1nc2ccccn2c1C(=O)Nc1cccc(C(F)(F)F)c1`, the MIC in series [1] amounted to 78.1 µM (≈ 24.9 µg/mL). Besides, it took 7.01 µM to reach half-maximal inhibition in series [3] (IC50).

For `CCOc1ccc(NC(=O)c2c(C)nc3ccccn23)cc1`, in series [1], the MIC was found to be 42.2 µM (≈ 12.5 µg/mL). The half-inhibitory concentration (IC50) in series [3] was over 25 µM.

Take `Cc1nc2ccccn2c1C(=O)NNC(=O)c1ccc(Cl)cc1Cl`: the MIC in series [1] was 17.2 µM (≈ 6.25 µg/mL). Moreover, the cytotoxicity at 72 h, 50 µM in series [2] amounted to 20.1%. For the same molecule, the half-maximal inhibitory concentration (IC50) in series [3] was found to be 5.13 µM.

In the case of `NNC(=O)c1ccncc1` [ISONIAZID], in series [1], the minimum inhibitory concentration (MIC) amounted to 0.72 µM (≈ 0.0987 µg/mL). The same molecule came in with an IC50 in series [3] of over 25 µM.

Regarding `Cc1nc2ccccn2c1C(=O)NCc1ccccc1`, the MIC in series [1] was determined as 23.5 µM (≈ 6.23 µg/mL). The cytotoxicity at 72 h, 50 µM in series [2] stood at 24.5%. Inhibition in series [3] was half-maximal at 2.74 µM (IC50).

Consider `Cc1nc2ccccn2c1C(=O)NC1CCCCC1`, for which the MIC in series [1] was determined as 96.9 µM (≈ 24.9 µg/mL). The IC50 in series [3] was 1.99 µM.

Regarding `Cc1ccc2nc(C)c(C(=O)NCc3cccs3)n2c1`, the minimal inhibitory concentration (MIC) in series [1] is 0.19 µM (≈ 0.0542 µg/mL). This molecule returned an IC50 in series [3] of 8.12 µM.

For the molecule `Cc1nc2ccccn2c1C(=O)NNC(=O)c1cc([N+](=O)[O-])cc([N+](=O)[O-])c1`, in series [1], the MIC came out at 16.2 µM (≈ 6.24 µg/mL). Besides, the cytotoxicity at 72 h, 50 µM in series [2] turned out to be 40.6%. For the same molecule, the concentration for half-maximal inhibition (IC50) in series [3] amounted to 6.48 µM.

With `Cc1nc2ccccn2c1C(=O)NCc1ccco1`, the MIC in series [1] worked out at 24.4 µM (≈ 6.23 µg/mL). Also, the cytotoxicity at 72 h, 50 µM in series [2] stood at 20.7%. In series [3], this molecule came in with an IC50 of 2.81 µM.

On to `Cc1ccc(/C=N/NC(=O)c2c(C)nc3ccccn23)cc1`, for which, in series [1], the MIC came to 21.3 µM (≈ 6.24 µg/mL). Further, the cytotoxicity at 72 h, 50 µM in series [2] amounted to 16.7%. In series [3], this molecule registered an IC50 of 7.46 µM.

Take `Cc1nc2ccccn2c1C(=O)N/N=C/c1ccc(Br)cc1`: the minimal inhibitory concentration (MIC) in series [1] amounted to 35 µM (≈ 12.5 µg/mL). The molecule further came in with a concentration for half-maximal inhibition (IC50) in series [3] of 4.43 µM.

Take `Cc1nc2ccccn2c1C(=O)NNC(=O)c1ccc(Oc2ccccc2)cc1`: the MIC in series [1] turned out to be 32.3 µM (≈ 12.5 µg/mL). The molecule further had a half-maximal inhibitory concentration (IC50) in series [3] of 7.22 µM.

Take `COc1ccccc1C(=O)NNC(=O)c1c(C)nc2ccccn12`: the MIC in series [1] came to 19.2 µM (≈ 6.24 µg/mL). Besides, the cytotoxicity at 72 h, 50 µM in series [2] came out at 19%. This molecule also showed a 50% inhibitory concentration (IC50) in series [3] of 8.21 µM.

With `Cc1nc2ccccn2c1C(=O)NNC(=O)c1cccc2ccccc12`, the Tm in series [4] turned out to be 51 °C. The MIC in series [1] is 4.53 µM (≈ 1.56 µg/mL). Also, the cytotoxicity at 72 h, 50 µM in series [2] amounted to 28.4%. For the same molecule, half-maximal inhibition in series [3] (IC50) was put at 1.9 µM.

For `COc1cc(/C=N/NC(=O)c2c(C)nc3ccccn23)cc(OC)c1OC`, in series [1], the MIC was found to be 67.8 µM (≈ 25 µg/mL). The midpoint of inhibition in series [3], the IC50, lay at 7.05 µM.

Take `Cc1nc2ccccn2c1C(=O)NNC(=O)c1ccccc1`: the MIC in series [1] stood at 42.4 µM (≈ 12.5 µg/mL). Besides, in series [3], the IC50 came out at 3.54 µM.

As to `CC[C@@H](CO)NCCN[C@@H](CC)CO` [ETHAMBUTOL], the MIC in series [1] is 7.64 µM (≈ 1.56 µg/mL). Moreover, the 50% inhibitory concentration (IC50) in series [3] was over 25 µM.

`Cc1nc2ccccn2c1C(=O)NNC(=O)c1ccco1`: the MIC in series [1] was found to be 11 µM (≈ 3.12 µg/mL). In addition, the cytotoxicity at 72 h, 50 µM in series [2] stood at 16.8%. In addition, it took 8.93 µM to reach half-maximal inhibition in series [3] (IC50).

Take `Cc1nc2ccccn2c1C(=O)NNC(=O)c1cccc([N+](=O)[O-])c1`: the MIC in series [1] was determined as 36.8 µM (≈ 12.5 µg/mL). Further, inhibition in series [3] was half-maximal at 9.2 µM (IC50).

In the case of `Cc1nc2ccccn2c1C(=O)N/N=C/c1ccc(F)cc1`, the MIC in series [1] stood at 21 µM (≈ 6.23 µg/mL). Moreover, in series [2], the cytotoxicity at 72 h, 50 µM is 20.9%. This molecule also had a half-maximal inhibitory concentration (IC50) in series [3] of 3.77 µM.
